Laboratory results: ChEMBL document CHEMBL2040797, “Synthesis of benzimidazoles bearing oxadiazole nucleus as anticancer agents” (2012)

Tests used:
Type in all cases: functional
SNB-19 = assay: Growth inhibition of human SNB19 cells at 10 uM after 48 hrs by sulforhodamine B assay; details: SNB-19, 48 h, read-out: GI
Outline: (§1)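 NCI-60 single-dose screen. Cells grown in RPMI 1640 with 5% FBS and L-glutamine, plated at 5000–40,000 cells/well by doubling time, and preincubated 24 h at 37 °C, 5% CO2. Compound stocks in DMSO, added at one concentration, then incubated 48 h. Adherent cells fixed with cold TCA (10% final), stained with 0.4% SRB, dye solubilized in 10 mM Tris base, A515 read. Reported as percent growth relative to untreated control.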

UACC-257 = assay: Growth inhibition of human UACC257 cells at 10 uM after 48 hrs by sulforhodamine B assay; details: UACC-257, 48 h, read-out: GI; outline: as §1
IGROV-1 = assay: Growth inhibition of human IGROV1 cells at 10 uM after 48 hrs by sulforhodamine B assay; details: IGROV-1, 48 h, read-out: GI
Outline: (§2)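 NCI one-dose primary screen at 10 (printed mM) across the 60-line panel. Cells in RPMI 1640 with 5% FBS and 2 mM L-glutamine, plated at 5000–40,000 cells/well and incubated 24 h before dosing. Exposure 48 h at 37 °C, 5% CO2. Adherent cells were fixed with cold TCA, suspension cells fixed after settling. SRB stain, absorbance 515 nm. Reported as percent growth of treated cells relative to control.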

OVCAR-4 = assay: Growth inhibition of human OVCAR4 cells at 10 uM after 48 hrs by sulforhodamine B assay; details: OVCAR-4, 48 h, read-out: GI; outline: as §2
NCI/ADR-RES = assay: Growth inhibition of human NCI/ADR-RES cells at 10 uM after 48 hrs by sulforhodamine B assay; details: read-out: GI; outline: as §2
SK-OV-3 = assay: Growth inhibition of human SKOV3 cells at 10 uM after 48 hrs by sulforhodamine B assay; details: SK-OV-3, 48 h, read-out: GI; outline: as §1
PC-3 = assay: Growth inhibition of human PC3 cells at 10 uM after 48 hrs by sulforhodamine B assay; details: PC-3, 48 h, read-out: GI; outline: as §2
NCI-H23 = assay: Cytotoxicity against human NCI-H23 cells after 48 hrs by sulforhodamine B assay; details: NCI-H23, 48 h
Outline: (§3)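 NCI 60-panel screen. Cells were grown in RPMI 1640 with 5% FBS and L-glutamine and plated at 5000–40,000 cells/well according to doubling time. They were preincubated 24 h at 37 °C, 5% CO2, then exposed 48 h to five 10-fold dilutions. Adherent cells were fixed with cold TCA, final 10%; suspension cells were fixed after settling. Cells were stained with 0.4% SRB and read at 515 nm. Tz/C/Ti growth curves gave GI50, TGI and LC50.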

MCF7 = assay: Cytotoxicity against human MCF7 cells after 48 hrs by sulforhodamine B assay; details: MCF7, 48 h; outline: as §3
[1] = read-out: LC50 (the source's name)

With `O=C(CCc1nnc(-c2ccc(Cl)cc2Cl)o1)c1nc2ccccc2[nH]1` the inhibition of growth at 10 µM (SNB-19) was 24.9%, the inhibition of growth at 10 µM (UACC-257) was 21.4% and the inhibition of growth at 10 µM (IGROV-1) was 42.4%. It also gave an inhibition of growth at 10 µM (OVCAR-4) of 41.2%, an inhibition of growth at 10 µM (NCI/ADR-RES) of 36.7% and an inhibition of growth at 10 µM (SK-OV-3) of 35.2%. It also gave an inhibition of growth at 10 µM (PC-3) of 46.9%, a GI50 (NCI-H23) of 3.23 µM and a TGI (NCI-H23) of 63.2 µM. The CC50 (NCI-H23; [1]) was 100 µM, the GI50 (MCF7) was 4.57 µM and the TGI (MCF7) was 100 µM. It also gave a CC50 (MCF7; [1]) of 100 µM.
